Assays:
[1] = Conversion rate by hydrolysis of compound in plasma after 4 hr at a pH of 7.4; format: ADME, cell-free; settings: pH 7.4, read-out: Conversion rate
[2] = Conversion rate by hydrolysis of compound in plasma after 6 hr.; format: ADME, cell-free; settings: read-out: Conversion rate
Summary of the method: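 Male Swiss mice (20–25 g) were given 24 μmol/kg prodrug orally in 1% methyl cellulose and decapitated at 0.5, 1, 3 or 6 h. Plasma HClO4 extracts were assayed by RIA for free 1, with total 1 measured after heating at 95 °C for 30 min. Value is AUCplasma(1)/[AUCplasma(1)+AUCplasma(prodrug)].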

[3] = Conversion rate by hydrolysis of compound […] after 2 hr at a pH of 1.0; format: ADME, cell-free; settings: pH 1; read-out: Conversion rate
Summary of the method: (§1)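 Prodrug from a 10 mM DMSO stock, diluted to 4 μM final in 0.4 N HClO4 and held at room temperature. Aliquots were taken at intervals. Free 1 was measured by RIA: p-benzoquinone derivatization for 30 min, then rabbit antiserum and 125I tracer. Hydrolysis % is the measured 1 as a percent of the level for complete hydrolysis.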

[4] = Concentration of compound in Central nervous system; Not detectable; format: ADME, tissue-based
[5] = Conversion rate by hydrolysis of compound in plasma after 4 hr at a pH of 7.4; Not detectable; format: ADME, cell-free; settings: pH 7.4, 4 h
[6] = Conversion rate by hydrolysis of compound […] after 2 hr at a pH of 1.0; Not detectable; format: ADME, cell-free; settings: pH 1, 2 h; summary of the method: as §1
[7] = Plasma concentration (AUC) was determined; Not detectable; format: ADME, cell-free
[8] = Conversion rate by hydrolysis of compound in plasma after 6 h; Not detectable; format: ADME, cell-free

Compound	metabolised at 4 h [1] [%]	metabolised at 6 h [2] [%]	metabolised at 2 h [3] [%]	concentration in CNS [4]	Conversion rate [5]	Conversion rate [6]	AUC [7]	Conversion rate [8]
C[C@H](Cc1c[nH]cn1)/N=C(\c1ccc(Cl)cc1)c1cc(Cl)ccc1O	16.2	58	62.7					
C[C@H](Cc1c[nH]cn1)/N=C(\c1ccccc1)c1ccccc1O		14	14.1	Not detectable				
C[C@H](Cc1c[nH]cn1)/N=C(\c1ccc(F)cc1)c1ccccc1O		26	20.1					
C[C@H](Cc1c[nH]cn1)N=C(c1ccccc1O)c1ccccc1O				Not detectable	Not detectable	Not detectable		
C[C@H](Cc1c[nH]cn1)/N=C(/c1cc(F)ccc1O)c1cccc2ccccc12	1.3	11	0.2	Not detectable				
C[C@H](Cc1c[nH]cn1)/N=C(\c1ccccc1)c1cc(Cl)ccc1O	23.2	33	46.9	Not detectable				
C[C@H](Cc1c[nH]cn1)/N=C(\c1ccc(Cl)cc1)c1cc(F)ccc1O	15.2	42	62					
COc1ccc(/C(=N/[C@H](C)Cc2c[nH]cn2)c2ccccc2)c(O)c1	6		3	Not detectable			Not detectable	
C[C@H](Cc1c[nH]cn1)/N=C(\c1ccc(F)cc1)c1cc(F)ccc1O	33.8	45	63.8					
Cc1ccc(O)c(/C(=N/[C@H](C)Cc2c[nH]cn2)c2ccccc2)c1		29	11.9	Not detectable				
C[C@H](Cc1c[nH]cn1)/N=C(\c1ccccc1)c1cc(F)cc(Cl)c1O	19.6	28	79.3					
C[C@@H]1Cc2[nH]cnc2C(c2ccccc2O)N1 (some centres undefined)			0.2	Not detectable			Not detectable	Not detectable
C[C@H](Cc1c[nH]cn1)/N=C(\c1ccccc1)c1cc(F)ccc1O	15.4	24	30					
C[C@H](Cc1c[nH]cn1)/N=C(\c1ccccc1)c1cc(Br)ccc1O	16.6	31	34.6					
C[C@H](Cc1c[nH]cn1)/N=C(\c1ccc(F)cc1)c1cc(Cl)ccc1O	26	40	67.1					
Cc1cc(O)c(/C(=N/[C@H](C)Cc2c[nH]cn2)c2ccccc2)cc1Cl	2.8	41	5.6	Not detectable				
C[C@H](Cc1c[nH]cn1)/N=C(\c1ccc(Cl)cc1)c1ccccc1O		28	18.3					
